Active and inactive are the calls of the source. The calls are words filed in the database; no cut-off is given here.
Key:
[1] = molecular target: Phosphatidylinositol 4,5-bisphosphate 3-kinase catalytic subunit alpha isoform (Homo sapiens, UniProt P42336); assay: Inhibition of human PI3Kalpha using PIP2 as substrate in presence of ATP measured after 30 mins by HTRF assay
In short: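 HTRF kit assay. Enzyme incubated with 10 μM PIP2; reaction started by adding ATP and run 30 min at room temperature, then stop solution and detection mix added and luminescence read. Compounds kept as 10 mM DMSO stocks.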

SJRH30 = assay: Antiproliferative activity against human Rh30 cells assessed as reduction in cell viability after 72 hrs by sulforhodamine B assay; format: functional, cell-based; conditions: SJRH30, 72 h
In short: (§1)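 SRB assay. Exponentially growing cells seeded at 3000–5000/well, compounds added serially diluted after 24 h, cultured 72 h. Cells fixed with 10% TCA, stained with SRB, dye dissolved in 10 mM Tris-HCl, absorbance read at 560 nm. Inhibition = (ODcontrol − ODtreated)/ODcontrol × 100%. IC50 is the mean of at least three independent tests.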

NCI-H226 = assay: Antiproliferative activity against human H226 cells assessed as reduction in cell viability after 72 hrs by sulforhodamine B assay; format: functional, cell-based; conditions: NCI-H226, 72 h; in short: as §1
Calu-3 = assay: Antiproliferative activity against human Calu3 cells assessed as reduction in cell viability after 72 hrs by sulforhodamine B assay; format: functional, cell-based; conditions: Calu-3, 72 h; in short: as §1
NCI-H1650 = assay: Antiproliferative activity against human NCI-H1650 cells assessed as reduction in cell viability after 72 hrs by sulforhodamine B assay; format: functional, cell-based; conditions: NCI-H1650, 72 h; in short: as §1
NCI-H23 = assay: Antiproliferative activity against human NCI-H23 cells assessed as reduction in cell viability after 72 hrs by sulforhodamine B assay; format: functional, cell-based; conditions: NCI-H23, 72 h; in short: as §1
A549 = assay: Antiproliferative activity against human A549 cells assessed as reduction in cell viability after 72 hrs by sulforhodamine B assay; format: functional, cell-based; conditions: A549, 72 h; in short: as §1
NCI-H522 = assay: Antiproliferative activity against human NCI-H522 cells assessed as reduction in cell viability after 72 hrs by sulforhodamine B assay; format: functional, cell-based; conditions: NCI-H522, 72 h; in short: as §1
NCI-H358 = assay: Antiproliferative activity against human NCI-H358 cells assessed as reduction in cell viability after 72 hrs by sulforhodamine B assay; format: functional, cell-based; conditions: NCI-H358, 72 h; in short: as §1
NCI-H1975 = assay: Antiproliferative activity against human NCI-H1975 cells assessed as reduction in cell viability after 72 hrs by sulforhodamine B assay; format: functional, cell-based; conditions: NCI-H1975, 72 h; in short: as §1
NCI-H460 = assay: Antiproliferative activity against human NCI-H460 cells assessed as reduction in cell viability after 72 hrs by sulforhodamine B assay; format: functional, cell-based; conditions: NCI-H460, 72 h; in short: as §1
[2] = Inhibition of human PI3Kgamma R459Q mutant using PIP2 as substrate in presence of ATP measured after 30 mins by HTRF assay
[3] = Inhibition of human PI3K p110alpha H1047R mutant/p85alpha using PIP2 as substrate incubated for 30 mins in presence of ATP by HTRF assay
MDA-MB-231 = assay: Antiproliferative activity against human MDA-MB-231 cells assessed as reduction in cell viability after 72 hrs by sulforhodamine B assay; format: functional, cell-based; in short: as §1
SK-OV-3 = assay: Antiproliferative activity against human SK-OV-3 cells assessed as reduction in cell viability after 72 hrs by sulforhodamine B assay; format: functional, cell-based; in short: as §1
MCF7 = assay: Antiproliferative activity against human MCF7 cells assessed as reduction in cell viability after 72 hrs by sulforhodamine B assay; format: functional, cell-based; in short: as §1
LoVo = assay: Antiproliferative activity against human LoVo cells assessed as reduction in cell viability after 72 hrs by sulforhodamine B assay; format: functional, cell-based; in short: as §1
PC-3 = assay: Antiproliferative activity against human PC-3 cells assessed as reduction in cell viability after 72 hrs by sulforhodamine B assay; format: functional, cell-based; in short: as §1
ZR-75-1 = assay: Antiproliferative activity against human ZR-75-1 cells assessed as reduction in cell viability after 72 hrs by sulforhodamine B assay; format: functional, cell-based; in short: as §1
T47D = assay: Antiproliferative activity against human T47D cells assessed as reduction in cell viability after 72 hrs by sulforhodamine B assay; format: functional, cell-based; in short: as §1
SK-BR-3 = assay: Antiproliferative activity against human SK-BR-3 cells assessed as reduction in cell viability after 72 hrs by sulforhodamine B assay; format: functional, cell-based; in short: as §1
HCC1954 = assay: Antiproliferative activity against human HCC1954 cells assessed as reduction in cell viability after 72 hrs by sulforhodamine B assay; format: functional, cell-based; in short: as §1
BT-474 = assay: Antiproliferative activity against human BT-474 cells assessed as reduction in cell viability after 72 hrs by sulforhodamine B assay; format: functional, cell-based; in short: as §1

Phosphatidylinositol 4,5-bisphosphate 3-kinase catalytic subunit alpha isoform, sequence (P42336 whole entry, canonical isoform): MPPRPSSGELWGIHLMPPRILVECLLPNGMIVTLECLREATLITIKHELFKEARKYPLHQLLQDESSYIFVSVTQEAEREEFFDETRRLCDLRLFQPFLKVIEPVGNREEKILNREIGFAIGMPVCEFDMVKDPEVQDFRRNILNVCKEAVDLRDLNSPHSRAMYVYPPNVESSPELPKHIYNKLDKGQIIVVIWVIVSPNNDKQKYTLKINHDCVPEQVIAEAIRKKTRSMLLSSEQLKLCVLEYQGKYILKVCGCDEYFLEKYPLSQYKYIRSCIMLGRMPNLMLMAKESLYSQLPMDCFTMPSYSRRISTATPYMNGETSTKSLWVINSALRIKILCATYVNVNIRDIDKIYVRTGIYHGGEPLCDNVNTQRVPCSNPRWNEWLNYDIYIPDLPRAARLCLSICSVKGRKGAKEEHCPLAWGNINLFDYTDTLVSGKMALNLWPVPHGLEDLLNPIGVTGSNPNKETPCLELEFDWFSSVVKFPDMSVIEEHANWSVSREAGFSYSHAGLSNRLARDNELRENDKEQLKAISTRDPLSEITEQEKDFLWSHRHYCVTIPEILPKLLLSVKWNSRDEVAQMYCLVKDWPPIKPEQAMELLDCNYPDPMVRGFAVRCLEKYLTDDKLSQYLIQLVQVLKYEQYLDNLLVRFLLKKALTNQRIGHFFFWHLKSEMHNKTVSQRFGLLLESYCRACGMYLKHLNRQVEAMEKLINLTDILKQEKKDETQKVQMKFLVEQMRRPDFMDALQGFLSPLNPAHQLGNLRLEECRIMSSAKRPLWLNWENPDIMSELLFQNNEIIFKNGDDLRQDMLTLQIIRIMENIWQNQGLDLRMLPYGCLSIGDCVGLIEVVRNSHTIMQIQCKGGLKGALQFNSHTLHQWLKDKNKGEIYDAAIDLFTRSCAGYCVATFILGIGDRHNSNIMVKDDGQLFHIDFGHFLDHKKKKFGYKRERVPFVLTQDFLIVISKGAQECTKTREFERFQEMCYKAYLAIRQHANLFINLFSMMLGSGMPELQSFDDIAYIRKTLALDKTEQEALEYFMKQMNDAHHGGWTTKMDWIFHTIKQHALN

C=CC(=O)Nc1cc(C(F)(F)F)c(-c2nc(N3CCOCC3)c3cc(CN4CCN(S(C)(=O)=O)CC4)cn3n2)cn1
IC50 [1]: 19.9 nM
IC50 (SJRH30): 710 nM

CN(C)C1CCN(C(=O)c2ccc(NC(=O)Nc3ccc(-c4nc(N5CCOCC5)c5cc(CN6CCN(S(C)(=O)=O)CC6)cn5n4)cc3)cc2)CC1
IC50 [1]: 39.6 nM
IC50 (SJRH30): 80 nM

CS(=O)(=O)N1CCN(Cc2cc3c(N4CCOCC4)nc(-c4ccc(NC(=O)Nc5ccc(F)cc5)cc4)nn3c2)CC1
IC50 (NCI-H226): 1080 nM
IC50 [1]: 105 nM
IC50 (Calu-3): 2360 nM
IC50 (NCI-H1650): 2300 nM
IC50 (NCI-H23): 695 nM
IC50 (A549): 1640 nM
IC50 (NCI-H522): 1020 nM
IC50 (NCI-H358): 1290 nM
IC50 (NCI-H1975): 460 nM
IC50 (SJRH30): 230 nM
IC50 (NCI-H460): 897 nM

CN1CCN(C(=O)c2ccc(NC(=O)Nc3ccc(-c4nc(N5CCOCC5)c5cc(CN6CCN(S(C)(=O)=O)CC6)cn5n4)cc3)cc2)CC1
IC50 (NCI-H226): 106 nM
IC50 [1]: 41.1 nM
IC50 (Calu-3): 790 nM
IC50 (NCI-H1650): 344 nM
IC50 (NCI-H23): 52 nM
IC50 (A549): 144 nM
IC50 (NCI-H522): 751 nM
IC50 (NCI-H358): 187 nM
IC50 (NCI-H1975): 25 nM
IC50 (SJRH30): 70 nM
IC50 (NCI-H460): 293 nM

CS(=O)(=O)N1CCN(Cc2cc3c(N4CCOCC4)nc(-c4cnc(NC(=O)Oc5ccccc5)cc4C(F)(F)F)nn3c2)CC1
IC50 [1]: 44.4 nM
IC50 (SJRH30): 5070 nM

CS(=O)(=O)N1CCN(Cc2cc3c(N4CCOCC4)nc(-c4cnc(N)cc4C(F)(F)F)nn3c2)CC1
IC50 [1]: 55.4 nM
IC50 (SJRH30): 880 nM

CCOC(=O)Nc1cc(C(F)(F)F)c(-c2nc(N3CCOCC3)c3cc(CN4CCN(S(C)(=O)=O)CC4)cn3n2)cn1
IC50 [1]: 21 nM
IC50 (SJRH30): 3270 nM

CCNC(=O)Nc1cc(C(F)(F)F)c(-c2nc(N3CCOCC3)c3cc(CN4CCN(S(C)(=O)=O)CC4)cn3n2)cn1
IC50 [1]: 41.7 nM
IC50 (SJRH30): 390 nM

CS(=O)(=O)N1CCN(Cc2cc3c(N4CCOCC4)nc(-c4cnc(NC(=O)Nc5ccc(F)cc5)cc4C(F)(F)F)nn3c2)CC1
IC50 [1]: 17.7 nM
IC50 (SJRH30): 180 nM

CNC(=O)Nc1cc(C(F)(F)F)c(-c2nc(N3CCOCC3)c3cc(CN4CCN(S(C)(=O)=O)CC4)cn3n2)cn1
IC50 [1]: 23.6 nM
IC50 (SJRH30): 150 nM

C[C@H]1COCCN1c1nc(-c2cnc(N)cc2C(F)(F)F)nn2cc(CN3CCN(S(C)(=O)=O)CC3)cc12
IC50 [1]: 50.5 nM
IC50 (SJRH30): 970 nM

CS(=O)(=O)N1CCN(Cc2cc3c(N4CC5CCC(C4)O5)nc(-c4cnc(N)cc4C(F)(F)F)nn3c2)CC1
IC50 [1]: 244 nM
IC50 (SJRH30): 1780 nM

CN(C)C(=O)c1ccc(NC(=O)Nc2ccc(-c3nc(N4CCOCC4)c4cc(CN5CCN(S(C)(=O)=O)CC5)cn4n3)cc2)cc1
IC50 [1]: 67.5 nM
IC50 (SJRH30): 90 nM

Cc1nc(NC(=O)N2CCC[C@H]2C(N)=O)sc1-c1ccnc(C(C)(C)C(F)(F)F)c1 [ALPELISIB]
IC50 [2]: 1670 nM
IC50 [3]: 10.9 nM
IC50 (SJRH30): 7600 nM

CS(=O)(=O)N1CCN(Cc2cc3nc(-c4cccc5[nH]ncc45)nc(N4CCOCC4)c3s2)CC1 [PICTILISIB]
Activity (MDA-MB-231): Active
Activity (SK-OV-3): Active
Activity (MCF7): Active
IC50 (NCI-H226): 5910 nM
Activity (LoVo): Active
IC50 (Calu-3): 2870 nM
Activity (PC-3): Active
IC50 (NCI-H1650): 4730 nM
IC50 (NCI-H23): 936 nM
Activity (ZR-75-1): Active
IC50 (A549): 2480 nM
IC50 (NCI-H522): 2140 nM
IC50 (NCI-H358): 1330 nM
IC50 (NCI-H1975): 703 nM
IC50 (SJRH30): 478 nM
Activity (T47D): Active
Activity (SK-BR-3): Active
IC50 (NCI-H460): 1260 nM
Activity (HCC1954): Active
Activity (BT-474): Active
